≈ marks a conversion by molar mass, not a printed value.
Legend:
Type in all cases: functional
Staphylococcus aureus [1] = experiment: In vitro antibacterial activity was determined against Staphylococcus aureus 209P NIHJ JCI.
[2] = test system: Staphylococcus epidermidis; experiment: In vitro antibacterial activity was determined against methicillin-resistant Staphylococcus epidermidis MB5181.
How it was run: (§1)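 Minimum inhibitory concentration determined by agar dilution. The S. aureus pMS520/Smith and S. epidermidis MB5181 strains are methicillin-resistant isolates.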

Staphylococcus aureus [3] = experiment: In vitro antibacterial activity was determined against methicillin-resistant Staphylococcus aureus pMS520/Smith.; how it was run: as §1
Pseudomonas aeruginosa [4] = experiment: In vitro antibacterial activity was determined against Pseudomonas aeruginosa AK109.
Pseudomonas aeruginosa [5] = experiment: In vitro antibacterial activity was determined against ceftazidime- resistant Pseudomonas aeruginosa AKR17.; how it was run: as §1
Escherichia coli = experiment: In vitro antibacterial activity was determined against Escherichia coli NIHJ JC2.
Staphylococcus aureus [6] = experiment: TIn vitro antibacterial activity against methicillin-resistant Staphylococcus aureus pMS520/Smith.; how it was run: as §1

Row | Structure (SMILES) | MIC (Staphylococcus aureus [1]) | MIC [2] | MIC (Staphylococcus aureus [3]) | MIC (Pseudomonas aeruginosa [4]) | MIC (Pseudomonas aeruginosa [5]) | MIC (Escherichia coli) | MIC (Staphylococcus aureus [6])
1 | C[C@@H](O)[C@H]1C(=O)N2C(C(=O)O)=C(S[C@@H]3CN[C@H](CNc4ccccc4)C3)[C@H](C)[C@H]12 | < 0.006 µg/mL | 6.25 µg/mL (≈ 15 µM) | 12.5 µg/mL (≈ 29.9 µM) | 12.5 µg/mL (≈ 29.9 µM) | 25 µg/mL (≈ 59.9 µM) | 0.05 µg/mL (≈ 0.12 µM) | 
2 | C[C@@H](O)[C@H]1C(=O)N2C(C(=O)O)=C(S[C@@H]3CN[C@H](COc4ccc(CN)cc4)C3)[C@H](C)[C@H]12 | < 0.006 µg/mL | 6.25 µg/mL (≈ 14 µM) | 3.13 µg/mL (≈ 6.99 µM) | 1.56 µg/mL (≈ 3.49 µM) | 12.5 µg/mL (≈ 27.9 µM) | 0.025 µg/mL (≈ 0.0559 µM) | 
3 | C[C@@H](O)[C@H]1C(=O)N2C(C(=O)O)=C(S[C@@H]3CN[C@H](CCc4ccccc4)C3)[C@H](C)[C@H]12 | < 0.006 µg/mL | 3.13 µg/mL (≈ 7.51 µM) | 6.25 µg/mL (≈ 15 µM) | 25 µg/mL (≈ 60 µM) | > 50 µg/mL | 0.05 µg/mL (≈ 0.12 µM) | 
4 | C[C@@H](O)[C@H]1C(=O)N2C(C(=O)O)=C(S[C@@H]3CN[C@@H](CSc4ccc(CN)cc4)C3)[C@H](C)[C@H]12 | < 0.006 µg/mL | 3.13 µg/mL (≈ 6.75 µM) | 3.13 µg/mL (≈ 6.75 µM) | 1.56 µg/mL (≈ 3.36 µM) | 12.5 µg/mL (≈ 27 µM) | 0.05 µg/mL (≈ 0.108 µM) | 
5 | C[C@@H](O)[C@H]1C(=O)N2C(C(=O)O)=C(S[C@@H]3CN[C@@H](c4ccc(CN)cc4)C3)[C@H](C)[C@H]12 | < 0.006 µg/mL | 1.56 µg/mL (≈ 3.74 µM) | 0.78 µg/mL (≈ 1.87 µM) | 0.39 µg/mL (≈ 0.934 µM) | 3.13 µg/mL (≈ 7.5 µM) | 0.025 µg/mL (≈ 0.0599 µM) | 
6 | C[C@@H](O)[C@H]1C(=O)N2C(C(=O)O)=C(S[C@@H]3CN[C@H](COc4ccccc4)C3)[C@H](C)[C@H]12 | 0.012 µg/mL (≈ 0.0287 µM) | 25 µg/mL (≈ 59.7 µM) | 25 µg/mL (≈ 59.7 µM) | 25 µg/mL (≈ 59.7 µM) | > 50 µg/mL | 0.39 µg/mL (≈ 0.932 µM) | 
7 | C[C@@H](O)[C@H]1C(=O)N2C(C(=O)O)=C(S[C@@H]3CN[C@H](CSc4ccc(CN)cc4)C3)[C@H](C)[C@H]12 | < 0.006 µg/mL | 3.13 µg/mL (≈ 6.75 µM) | 1.56 µg/mL (≈ 3.36 µM) | 0.78 µg/mL (≈ 1.68 µM) | 3.13 µg/mL (≈ 6.75 µM) | 0.025 µg/mL (≈ 0.0539 µM) | 
8 | C[C@@H](O)[C@H]1C(=O)N2C(C(=O)O)=C(S[C@@H]3CN[C@@H](Cc4ccc(CN)cc4)C3)[C@H](C)[C@H]12 | 0.05 µg/mL (≈ 0.116 µM) | 12.5 µg/mL (≈ 29 µM) | 12.5 µg/mL (≈ 29 µM) | 25 µg/mL (≈ 57.9 µM) | > 100 µg/mL | 0.39 µg/mL (≈ 0.904 µM) | 
9 | C[C@@H](O)[C@H]1C(=O)N2C(C(=O)O)=C(S[C@@H]3CN[C@H](Cc4ccc(CN)cc4)C3)[C@H](C)[C@H]12 | < 0.006 µg/mL | 3.13 µg/mL (≈ 7.25 µM) | 3.13 µg/mL (≈ 7.25 µM) | 0.39 µg/mL (≈ 0.904 µM) | 6.25 µg/mL (≈ 14.5 µM) | 0.025 µg/mL (≈ 0.0579 µM) | 
10 | C[C@@H](O)[C@H]1C(=O)N2C(C(=O)O)=C(S[C@@H]3CN[C@H](Cc4ccccc4)C3)[C@H](C)[C@H]12 | < 0.006 µg/mL | 3.13 µg/mL (≈ 7.78 µM) | 6.25 µg/mL (≈ 15.5 µM) | 25 µg/mL (≈ 62.1 µM) | > 50 µg/mL | 0.1 µg/mL (≈ 0.248 µM) | 
11 | C[C@@H](O)[C@H]1C(=O)N2C(C(=O)O)=C(S[C@@H]3CN[C@H](CSc4ccccc4)C3)[C@H](C)[C@H]12 | < 0.006 µg/mL | 3.13 µg/mL (≈ 7.2 µM) | 6.25 µg/mL (≈ 14.4 µM) | 50 µg/mL (≈ 115 µM) | 50 µg/mL (≈ 115 µM) | 0.1 µg/mL (≈ 0.23 µM) | 
12 | C[C@@H](O)[C@H]1C(=O)N2C(C(=O)O)=C(S[C@@H]3CN[C@H](CCc4ccc(CN)cc4)C3)[C@H](C)[C@H]12 | < 0.006 µg/mL | 25 µg/mL (≈ 56.1 µM) | 3.13 µg/mL (≈ 7.02 µM) | 0.78 µg/mL (≈ 1.75 µM) | 6.25 µg/mL (≈ 14 µM) | 0.025 µg/mL (≈ 0.0561 µM) | 
13 | C[C@@H](O)[C@H]1C(=O)N2C(C(=O)O)=C(S[C@@H]3CN[C@H](c4ccc(CN)cc4)C3)[C@H](C)[C@H]12 | < 0.006 µg/mL | 3.13 µg/mL (≈ 7.5 µM) |  | 0.78 µg/mL (≈ 1.87 µM) | 6.25 µg/mL (≈ 15 µM) | 0.025 µg/mL (≈ 0.0599 µM) | 1.56 µg/mL (≈ 3.74 µM)
14 | C[C@@H](O)[C@H]1C(=O)N2C(C(=O)O)=C(S[C@@H]3CN[C@H](CNc4ccc(CN)cc4)C3)[C@H](C)[C@H]12 | < 0.006 µg/mL | 6.25 µg/mL (≈ 14 µM) | 3.13 µg/mL (≈ 7.01 µM) | 1.56 µg/mL (≈ 3.49 µM) | 12.5 µg/mL (≈ 28 µM) | 0.025 µg/mL (≈ 0.056 µM) | 
15 | C[C@@H](O)[C@H]1C(=O)N2C(C(=O)O)=C(SCCNC=N)C[C@H]12.O | < 0.006 µg/mL | 50 µg/mL | 50 µg/mL | 1.56 µg/mL | 3.13 µg/mL | 0.01 µg/mL | 
16 | CN[C@H](CC(C)C)C(=O)N[C@H]1C(=O)N[C@@H](CC(N)=O)C(=O)N[C@H]2C(=O)N[C@H]3C(=O)N[C@H](C(=O)N[C@H](C(=O)O)c4cc(O)cc(O)c4-c4cc3ccc4O)[C@H](O)c3ccc(c(Cl)c3)Oc3cc2cc(c3O[C@@H]2O[C@H](CO)[C@@H](O)[C@H](O)[C@H]2O[C@H]2C[C@](C)(N)[C@H](O)[C@H](C)O2)Oc2ccc(cc2Cl)[C@H]1O [VANCOMYCIN] |  |  | 0.78 µg/mL (≈ 0.538 µM) | > 100 µg/mL | > 100 µg/mL | > 100 µg/mL | 

From ChEMBL document CHEMBL1132751, “Structure-activity relationships of trans-3,5-disubstituted pyrrolidinylthio-1beta-methylcarbapenems. Part 1: J-111,347 and related compounds” (2000)
